Results collected from several papers.
Protocols differ between the studies behind these lines. ≈ marks a conversion by molar mass, not a printed value.

Compound | tested on | test | setting | endpoint | value
Cc1nc(Nc2ncc(C(=O)Nc3c(C)cccc3Cl)s2)cc(N2CC[C@H](O)C2)n1 | Daudi | cell growth or viability, ATP luminescence | 10 µM, 72 h | inhibition | 75%
COc1cc(C2=CCCCc3c2ccc(OC)c3OCc2cnc([N+](=O)[O-])n2C)cc(OC)c1OC |  | tubulin polymerisation, inhibitor | 20 min | IC50 | > 20 µM
COc1ccc(NC(=O)c2ccc(COC(Cn3ccnc3)c3ccc(Cl)cc3Cl)cc2)cc1 (stereo not shown) | Nakaseomyces glabratus | microbial growth, broth dilution |  | MIC80 | 0.125 µg/mL (≈ 0.252 µM)
Cc1n[nH]c2ccc3nc(-c4ccc(C(=O)NCCN(C)C)cc4)c4c(c3c12)CCCC4 | HCC827 | cell growth or viability | 72 h | GI50 | 4.07 µM
OC(Cn1cncn1)(Cn1cncn1)c1ccc(F)cc1F | Nakaseomyces glabratus | microbial growth, broth dilution |  | MIC80 | 8 µg/mL (≈ 26.1 µM)
CCCCC(=O)Nc1ccc(-c2ccc3ncn(CCC(C)C)c(=O)c3c2)cn1 | HCC827 | cell growth or viability, CCK-8 | 72 h | IC50 | 0.55 µM
COc1cc(C2=CCCc3c2ccc(OC)c3OCc2cnc([N+](=O)[O-])n2C)cc(OC)c1OC |  | tubulin polymerisation, inhibitor | 20 min | IC50 | > 20 µM
Cc1n[nH]c2ccc3nc(-c4ccc(C(=O)NCCN(C)C)cc4)c4c(c3c12)CCCCC4 | HCC827 | cell growth or viability | 72 h | GI50 | 7.12 µM
O=C(Nc1ccc(F)cc1)c1ccc(COC(Cn2ccnc2)c2ccc(Cl)cc2Cl)cc1 (stereo not shown) | Nakaseomyces glabratus | microbial growth, broth dilution |  | MIC80 | 0.25 µg/mL (≈ 0.516 µM)
COc1cc(C2=CCCCc3c2ccc(OC)c3OC(C)c2ccc([N+](=O)[O-])s2)cc(OC)c1OC (stereo not shown) |  | tubulin polymerisation, inhibitor | 20 min | IC50 | > 20 µM
Cc1n[nH]c2ccc3nc(-c4ccc(C(=O)NCCN(C)C)cc4F)c4c(c3c12)CCCC4 | HCC827 | cell growth or viability | 72 h | GI50 | 0.611 µM
COc1cc(C2=CCCCc3c2ccc(OC)c3OC(C)c2cnc([N+](=O)[O-])n2C)cc(OC)c1OC (stereo not shown) |  | tubulin polymerisation, inhibitor | 20 min | IC50 | > 20 µM
Clc1ccc(COC(Cn2ccnc2)c2ccc(Cl)cc2Cl)c(Cl)c1 (stereo not shown) | Nakaseomyces glabratus | microbial growth, broth dilution |  | MIC80 | 0.125 µg/mL (≈ 0.3 µM)
